Assay results: ChEMBL document CHEMBL1212932, “Nocapyrones A-D, gamma-pyrones from a Nocardiopsis strain isolated from the marine sponge Halichondria panicea” (2010)
Active and inactive are the calls of the source. No cut-off for these calls is given here.

How the values were obtained:
HepG2 = assay: Cytotoxicity against human HepG2 cells at 50 uM; type: functional
Summary of the method: (§1)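 Cells were treated with compound at 50 µM. The read-out was metabolic activity, and the value is given as the percent reduction in metabolic activity.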

NIH3T3 = assay: Cytotoxicity against mouse NIH/3T3 cells at 50 uM; type: functional; summary of the method: as §1
Ralstonia solanacearum = assay: Antimicrobial activity against Ralstonia solanacearum DSM 9544; type: functional, organism-based
Mammaliicoccus lentus = assay: Antimicrobial activity against Staphylococcus lentus DSM 6672; type: functional, organism-based
Escherichia coli = assay: Antimicrobial activity against Escherichia coli K-12 DSM 498; type: functional, organism-based
[1] = biological target: Glycogen synthase kinase-3 beta (Homo sapiens) (UniProt P49841); assay: Inhibition of GSK3-beta
Xanthomonas campestris = assay: Antimicrobial activity against Xanthomonas campestris DSM 2405; type: functional, organism-based
[2] = tested on: Staphylococcus epidermidis; assay: Antimicrobial activity against Staphylococcus epidermidis DSM 20044; type: functional, organism-based
[3] = biological target: Acetylcholinesterase (Homo sapiens) (UniProt P22303); assay: Inhibition of acetylcholinesterase by colorimetric assay
Candida albicans = assay: Antimicrobial activity against Candida albicans DSM 6425; type: functional, organism-based
[4] = biological target: Human immunodeficiency virus type 1 reverse transcriptase (Human immunodeficiency virus 1) (UniProt Q72547); assay: Inhibition of HIV1 reverse transcriptase by ELISA
[5] = Inhibition of phosphodiesterase 4 by colorimetric assay
Pseudomonas fluorescens = assay: Antimicrobial activity against Pseudomonas fluorescens NCIMB 10586; type: functional, organism-based
Bacillus subtilis = assay: Antimicrobial activity against Bacillus subtilis DSM 347; type: functional, organism-based
Pseudomonas syringae = assay: Antimicrobial activity against Pseudomonas syringae DSM 50252; type: functional, organism-based
Cutibacterium acnes = assay: Antimicrobial activity against Propionibacterium acnes DSM 1897; type: functional, organism-based
Pseudomonas aeruginosa = assay: Antimicrobial activity against Pseudomonas aeruginosa DSM 50071; type: functional, organism-based
Erwinia amylovora = assay: Antimicrobial activity against Erwinia amylovora DSM 50901; type: functional, organism-based
[6] = biological target: T1, Tyrosine-protein phosphatase non-receptor type 1 (Homo sapiens) (UniProt P18031); assay: Inhibition of protein tyrosine phosphatase 1b by colorimetric assay
T1 sequence (whole entry): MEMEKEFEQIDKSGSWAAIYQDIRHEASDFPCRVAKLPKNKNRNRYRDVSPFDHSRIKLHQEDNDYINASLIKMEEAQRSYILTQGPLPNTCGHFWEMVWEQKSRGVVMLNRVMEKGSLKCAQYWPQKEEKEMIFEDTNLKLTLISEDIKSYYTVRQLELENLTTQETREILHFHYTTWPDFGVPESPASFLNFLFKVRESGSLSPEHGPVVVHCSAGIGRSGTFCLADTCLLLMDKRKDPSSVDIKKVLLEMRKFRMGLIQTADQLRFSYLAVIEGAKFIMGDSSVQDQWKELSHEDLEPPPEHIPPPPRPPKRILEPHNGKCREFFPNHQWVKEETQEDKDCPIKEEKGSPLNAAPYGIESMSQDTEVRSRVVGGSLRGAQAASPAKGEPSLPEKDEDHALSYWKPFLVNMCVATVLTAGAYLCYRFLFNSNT

Glycogen synthase kinase-3 beta (Homo sapiens), sequence (P49841 whole entry, looked up): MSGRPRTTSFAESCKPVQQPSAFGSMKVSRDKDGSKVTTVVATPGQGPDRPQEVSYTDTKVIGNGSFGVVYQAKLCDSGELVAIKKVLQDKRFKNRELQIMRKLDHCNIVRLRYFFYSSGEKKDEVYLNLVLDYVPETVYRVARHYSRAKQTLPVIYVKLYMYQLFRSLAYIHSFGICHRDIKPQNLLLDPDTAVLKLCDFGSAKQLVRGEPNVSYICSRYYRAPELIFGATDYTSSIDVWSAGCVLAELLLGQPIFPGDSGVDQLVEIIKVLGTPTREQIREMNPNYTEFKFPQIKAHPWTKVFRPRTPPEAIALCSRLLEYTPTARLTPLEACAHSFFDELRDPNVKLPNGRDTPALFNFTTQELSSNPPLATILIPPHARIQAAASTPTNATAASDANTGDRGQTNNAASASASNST
Acetylcholinesterase (Homo sapiens), sequence (P22303 whole entry): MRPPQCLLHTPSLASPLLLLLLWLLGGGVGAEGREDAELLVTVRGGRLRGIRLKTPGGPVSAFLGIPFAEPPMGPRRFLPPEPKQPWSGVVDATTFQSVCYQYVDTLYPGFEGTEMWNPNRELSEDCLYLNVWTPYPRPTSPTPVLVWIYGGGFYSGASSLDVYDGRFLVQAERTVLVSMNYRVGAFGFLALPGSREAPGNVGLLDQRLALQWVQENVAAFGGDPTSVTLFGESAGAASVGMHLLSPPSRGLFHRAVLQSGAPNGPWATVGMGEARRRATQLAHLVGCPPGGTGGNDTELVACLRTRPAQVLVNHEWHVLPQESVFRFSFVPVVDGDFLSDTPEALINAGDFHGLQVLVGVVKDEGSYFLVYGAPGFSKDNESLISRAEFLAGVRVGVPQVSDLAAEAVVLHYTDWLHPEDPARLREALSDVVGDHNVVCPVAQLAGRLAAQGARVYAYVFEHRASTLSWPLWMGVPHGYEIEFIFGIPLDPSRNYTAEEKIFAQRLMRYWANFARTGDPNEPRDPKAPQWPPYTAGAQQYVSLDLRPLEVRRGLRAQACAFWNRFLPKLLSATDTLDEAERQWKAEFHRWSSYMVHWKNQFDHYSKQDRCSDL

Row | Structure (SMILES) | Activity (HepG2) | Activity (NIH3T3) | Activity (Ralstonia solanacearum) | Activity (Mammaliicoccus lentus) | Activity (Escherichia coli) | Activity [1] | Activity (Xanthomonas campestris) | Activity [2] | Activity [3] | Activity (Candida albicans) | Activity [4] | Activity [5] | Activity (Pseudomonas fluorescens) | Activity (Bacillus subtilis) | Activity (Pseudomonas syringae) | Activity (Cutibacterium acnes) | Activity (Pseudomonas aeruginosa) | Activity (Erwinia amylovora) | Activity [6]
1 | COc1ccc(/C=c2/[nH]c(=O)/c(=C/C(C)C)[nH]c2=O)cc1 | 44% | 64% |  |  |  |  |  |  |  |  |  |  |  |  |  |  |  |  | 
2 | COc1oc(CCCCC(C)(C)O)c(C)c(=O)c1C |  |  | inactive | inactive | inactive | inactive | inactive | inactive | inactive | inactive | inactive | inactive | inactive | inactive | inactive | inactive | inactive | inactive | inactive
3 | COc1oc(CCCCC(C)C)c(C)c(=O)c1C |  |  | inactive | inactive | inactive | inactive | inactive | inactive | inactive | inactive | inactive | inactive | inactive | inactive | inactive | inactive | inactive | inactive | inactive
